Laboratory results taken from ChEMBL document CHEMBL1142148, “Antibiotic susceptibility profile of bifidobacteria as affected by oxgall, acid, and hydrogen peroxide stress” (2007).
≈ marks a conversion by molar mass, not a printed value.

What was measured:
[1] = tested on: Bifidobacterium animalis; assay: Antimicrobial activity against Bifidobacterium animalis ATCC 27536; assay type: functional
Outline: (§1)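 Broth microdilution in MRS plus 0.05% L-cysteine-HCl. Mid-log culture adjusted to OD650 0.1, giving about 2.5 × 10^4 to 5.0 × 10^4 CFU/well, then added to twofold serial dilutions of agent. Plates incubated anaerobically at 37°C for 18 h and read at OD650. MIC is the lowest concentration matching the uninoculated blank OD, taken as the median of four repeats.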

[2] = tested on: Bifidobacterium bifidum; assay: Antimicrobial activity against Bifidobacterium bifidum R0071; assay type: functional; outline: as §1
[3] = tested on: Bifidobacterium bifidum; assay: Antimicrobial activity against Bifidobacterium bifidum ATCC 15696; assay type: functional; outline: as §1
[4] = tested on: Bifidobacterium bifidum; assay: Antimicrobial activity against Bifidobacterium bifidum BB12; assay type: functional; outline: as §1
[5] = tested on: Bifidobacterium breve; assay: Antimicrobial activity against Bifidobacterium breve ATCC 15700; assay type: functional; outline: as §1
[6] = Antimicrobial activity against Bifidobacterium infantis ATCC 15697; assay type: functional, Bifidobacterium longum subsp. infantis; conditions: Bifidobacterium longum; outline: as §1
[7] = tested on: Bifidobacterium longum; assay: Antimicrobial activity against Bifidobacterium longum ATCC 15708; assay type: functional; outline: as §1
[8] = tested on: Bifidobacterium longum; assay: Antimicrobial activity against Bifidobacterium longum R0175; assay type: functional; outline: as §1
[9] = tested on: Bifidobacterium longum; assay: Antimicrobial activity against Bifidobacterium longum P/N 601377; assay type: functional; outline: as §1
[10] = tested on: Bifidobacterium pseudolongum; assay: Antimicrobial activity against Bifidobacterium pseudolongum ATCC 25562; assay type: functional; outline: as §1
[11] = tested on: Bifidobacterium thermophilum; assay: Antimicrobial activity against Bifidobacterium thermophilum ATCC 25866; assay type: functional; outline: as §1
[12] = tested on: Bifidobacterium breve; assay: Antimicrobial activity against Bifidobacterium breve R0070; assay type: functional; outline: as §1
[13] = tested on: Bifidobacterium animalis; assay: Antimicrobial activity against 60 min 1 M HCl-stressed Bifidobacterium animalis ATCC 27536 after 18 hrs; assay type: functional
Outline: (§2)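 Mid-log MRS culture pelleted and resuspended in MRS broth brought to pH 2.0 with 1 M HCl, held anaerobically at 37°C for 60 min, then subcultured in MRS (pH 6.5) for 24 h anaerobically before MIC testing by broth microdilution (as for unstressed cells). Table footnote gives 18 h anaerobic regrowth after the stress. MIC is the median of four repetitions.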

[14] = tested on: Bifidobacterium bifidum; assay: Antimicrobial activity against 60 min 1 M HCl-stressed Bifidobacterium bifidum R0071 after 18 hrs; assay type: functional; outline: as §2
[15] = tested on: Bifidobacterium bifidum; assay: Antimicrobial activity against 60 min 1 M HCl-stressed Bifidobacterium bifidum BB12 after 18 hrs; assay type: functional; outline: as §2
[16] = tested on: Bifidobacterium breve; assay: Antimicrobial activity against 60 min 1 M HCl-stressed Bifidobacterium breve ATCC 15700 after 18 hrs; assay type: functional; outline: as §2
[17] = tested on: Bifidobacterium breve; assay: Antimicrobial activity against 60 min 1 M HCl-stressed Bifidobacterium breve R0070 after 18 hrs; assay type: functional; outline: as §2
[18] = Antimicrobial activity against 60 min 1 M HCl-stressed Bifidobacterium infantis ATCC 15697 after 18 hrs; assay type: functional, Bifidobacterium longum subsp. infantis; conditions: Bifidobacterium longum; outline: as §2
[19] = tested on: Bifidobacterium longum; assay: Antimicrobial activity against 60 min 1 M HCl-stressed Bifidobacterium longum ATCC 15707 after 18 hrs; assay type: functional; outline: as §2
[20] = tested on: Bifidobacterium longum; assay: Antimicrobial activity against 60 min 1 M HCl-stressed Bifidobacterium longum R0175 after 18 hrs; assay type: functional; outline: as §2
[21] = tested on: Bifidobacterium longum; assay: Antimicrobial activity against 60 min 1 M HCl-stressed Bifidobacterium longum P/N 601377 after 18 hrs; assay type: functional; outline: as §2
[22] = tested on: Bifidobacterium pseudolongum; assay: Antimicrobial activity against 60 min 1 M HCl-stressed Bifidobacterium pseudolongum ATCC 25562 after 18 hrs; assay type: functional; outline: as §2
[23] = tested on: Bifidobacterium thermophilum; assay: Antimicrobial activity against 60 min 1 M HCl-stressed Bifidobacterium thermophilum ATCC 25866 after 18 hrs; assay type: functional; outline: as §2
[24] = tested on: Bifidobacterium animalis; assay: Antimicrobial activity against 90 mins oxgall-stressed Bifidobacterium animalis ATCC 27536 after 18 hrs; assay type: functional
Outline: (§3)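 Cells pelleted from mid-log MRS culture and resuspended in MRS (initial pH 6.5) with 0.3% (wt/vol) oxgall for 90 min anaerobically at 37°C. They were then regrown in MRS pH 6.5 for 24 h (footnote: 18 h) anaerobically and tested for MIC by the same broth microdilution assay. Median of four repetitions.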

[25] = tested on: Bifidobacterium bifidum; assay: Antimicrobial activity against 90 mins oxgall-stressed Bifidobacterium bifidum R0071 after 18 hrs; assay type: functional; outline: as §3
[26] = tested on: Bifidobacterium bifidum; assay: Antimicrobial activity against 90 mins oxgall-stressed Bifidobacterium bifidum ATCC 15696 after 18 hrs; assay type: functional; outline: as §3
[27] = tested on: Bifidobacterium bifidum; assay: Antimicrobial activity against 90 mins oxgall-stressed Bifidobacterium bifidum BB12 after 18 hrs; assay type: functional; outline: as §3
[28] = tested on: Bifidobacterium breve; assay: Antimicrobial activity against 90 mins oxgall-stressed Bifidobacterium breve ATCC 15700 after 18 hrs; assay type: functional; outline: as §3
[29] = tested on: Bifidobacterium breve; assay: Antimicrobial activity against 90 mins oxgall-stressed Bifidobacterium breve R0070 after 18 hrs; assay type: functional; outline: as §3
[30] = Antimicrobial activity against 90 mins oxgall-stressed Bifidobacterium infantis ATCC 15697 after 18 hrs; assay type: functional, Bifidobacterium longum subsp. infantis; conditions: Bifidobacterium longum; outline: as §3
[31] = tested on: Bifidobacterium longum; assay: Antimicrobial activity against 90 mins oxgall-stressed Bifidobacterium longum ATCC 15707 after 18 hrs; assay type: functional; outline: as §3
[32] = tested on: Bifidobacterium longum; assay: Antimicrobial activity against 90 mins oxgall-stressed Bifidobacterium longum ATCC 15708 after 18 hrs; assay type: functional; outline: as §3
[33] = tested on: Bifidobacterium longum; assay: Antimicrobial activity against Bifidobacterium longum ATCC 15707; assay type: functional; outline: as §1
[34] = tested on: Bifidobacterium longum; assay: Antimicrobial activity against 90 mins oxgall-stressed Bifidobacterium longum R0175 after 18 hrs; assay type: functional; outline: as §3
[35] = tested on: Bifidobacterium longum; assay: Antimicrobial activity against 90 mins oxgall-stressed Bifidobacterium longum P/N 601377 after 18 hrs; assay type: functional; outline: as §3
[36] = tested on: Bifidobacterium pseudolongum; assay: Antimicrobial activity against 90 mins oxgall-stressed Bifidobacterium pseudolongum ATCC 25562 after 18 hrs; assay type: functional; outline: as §3
[37] = tested on: Bifidobacterium thermophilum; assay: Antimicrobial activity against 90 mins oxgall-stressed Bifidobacterium thermophilum ATCC 25866 after 18 hrs; assay type: functional; outline: as §3
[38] = tested on: Bifidobacterium animalis; assay: Antimicrobial activity against 90 mins hydrogen peroxide-stressed Bifidobacterium animalis ATCC 27536 after 18 hrs; assay type: functional
Outline: (§4)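 Stress applied for 90 min at 37°C under anaerobic conditions, using MRS (initial pH 6.5) containing H2O2 at each strain's own inhibitory concentration. The H2O2 level was set beforehand by microplate tolerance testing. Challenged cells were regrown in MRS for 24 h (footnote: 18 h) before MIC testing by broth microdilution. Median of four repetitions.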

[39] = tested on: Bifidobacterium bifidum; assay: Antimicrobial activity against 90 mins hydrogen peroxide-stressed Bifidobacterium bifidum R0071 after 18 hrs; assay type: functional; outline: as §4
[40] = tested on: Bifidobacterium bifidum; assay: Antimicrobial activity against 90 mins hydrogen peroxide-stressed Bifidobacterium bifidum BB12 after 18 hrs; assay type: functional; outline: as §4
[41] = tested on: Bifidobacterium breve; assay: Antimicrobial activity against 90 mins hydrogen peroxide-stressed Bifidobacterium breve ATCC 15700 after 18 hrs; assay type: functional; outline: as §4
[42] = tested on: Bifidobacterium breve; assay: Antimicrobial activity against 90 mins hydrogen peroxide-stressed Bifidobacterium breve R0070 after 18 hrs; assay type: functional; outline: as §4
[43] = tested on: Bifidobacterium longum; assay: Antimicrobial activity against 90 mins hydrogen peroxide-stressed Bifidobacterium longum ATCC 15707 after 18 hrs; assay type: functional; outline: as §4
[44] = tested on: Bifidobacterium longum; assay: Antimicrobial activity against 90 mins hydrogen peroxide-stressed Bifidobacterium longum ATCC 15708 after 18 hrs; assay type: functional; outline: as §4
[45] = tested on: Bifidobacterium longum; assay: Antimicrobial activity against 90 mins hydrogen peroxide-stressed Bifidobacterium longum R0175 after 18 hrs; assay type: functional; outline: as §4
[46] = tested on: Bifidobacterium longum; assay: Antimicrobial activity against 90 mins hydrogen peroxide-stressed Bifidobacterium longum P/N 601377 after 18 hrs; assay type: functional; outline: as §4
[47] = tested on: Bifidobacterium thermophilum; assay: Antimicrobial activity against 90 mins hydrogen peroxide-stressed Bifidobacterium thermophilum ATCC 25866 after 18 hrs; assay type: functional; outline: as §4

Compound: CC[C@H]1OC(=O)[C@H](C)[C@@H](O[C@H]2C[C@@](C)(OC)[C@@H](O)[C@H](C)O2)[C@H](C)[C@@H](O[C@@H]2O[C@H](C)C[C@H](N(C)C)[C@H]2O)[C@](C)(O)C[C@@H](C)C(=O)[C@H](C)[C@@H](O)[C@]1(C)O [ERYTHROMYCIN]
- MIC [1]: 3.9 µg/mL (≈ 5.31 µM)
- MIC [2]: 1.9 µg/mL (≈ 2.59 µM)
- MIC [3]: 7.8 µg/mL (≈ 10.6 µM)
- MIC [4]: 15.6 µg/mL (≈ 21.3 µM)
- MIC [5]: 1.95 µg/mL (≈ 2.66 µM)
- MIC [6]: 15.6 µg/mL (≈ 21.3 µM)
- MIC [7]: 3.9 µg/mL (≈ 5.31 µM)
- MIC [8]: 0.98 µg/mL (≈ 1.34 µM)
- MIC [9]: 0.98 µg/mL (≈ 1.34 µM)
- MIC [10]: 3.9 µg/mL (≈ 5.31 µM)
- MIC [11]: 0.98 µg/mL (≈ 1.34 µM)
- MIC [12]: 0.98 µg/mL (≈ 1.34 µM)
- MIC [13]: 1.9 µg/mL (≈ 2.59 µM)
- MIC [14]: 0.98 µg/mL (≈ 1.34 µM)
- MIC [15]: 3.9 µg/mL (≈ 5.31 µM)
- MIC [16]: 3.9 µg/mL (≈ 5.31 µM)
- MIC [17]: 0.98 µg/mL (≈ 1.34 µM)
- MIC [18]: 3.9 µg/mL (≈ 5.31 µM)
- MIC [19]: 0.98 µg/mL (≈ 1.34 µM)
- MIC [20]: 0.98 µg/mL (≈ 1.34 µM)
- MIC [21]: 0.98 µg/mL (≈ 1.34 µM)
- MIC [22]: 3.9 µg/mL (≈ 5.31 µM)
- MIC [23]: 0.98 µg/mL (≈ 1.34 µM)
- MIC [24]: 1.9 µg/mL (≈ 2.59 µM)
- MIC [25]: 3.9 µg/mL (≈ 5.31 µM)
- MIC [26]: 3.9 µg/mL (≈ 5.31 µM)
- MIC [27]: 3.9 µg/mL (≈ 5.31 µM)
- MIC [28]: 0.98 µg/mL (≈ 1.34 µM)
- MIC [29]: 0.98 µg/mL (≈ 1.34 µM)
- MIC [30]: 3.9 µg/mL (≈ 5.31 µM)
- MIC [31]: 3.9 µg/mL (≈ 5.31 µM)
- MIC [32]: 1.9 µg/mL (≈ 2.59 µM)
- MIC [33]: 0.98 µg/mL (≈ 1.34 µM)
- MIC [34]: 1.9 µg/mL (≈ 2.59 µM)
- MIC [35]: 3.9 µg/mL (≈ 5.31 µM)
- MIC [36]: 3.9 µg/mL (≈ 5.31 µM)
- MIC [37]: 3.9 µg/mL (≈ 5.31 µM)
- MIC [38]: 0.98 µg/mL (≈ 1.34 µM)
- MIC [39]: 500 µg/mL (≈ 681 µM)
- MIC [40]: 0.98 µg/mL (≈ 1.34 µM)
- MIC [41]: 0.98 µg/mL (≈ 1.34 µM)
- MIC [42]: 0.98 µg/mL (≈ 1.34 µM)
- MIC [43]: 0.98 µg/mL (≈ 1.34 µM)
- MIC [44]: 0.98 µg/mL (≈ 1.34 µM)
- MIC [45]: 0.98 µg/mL (≈ 1.34 µM)
- MIC [46]: 1.9 µg/mL (≈ 2.59 µM)
- MIC [47]: 0.98 µg/mL (≈ 1.34 µM)
